Source: ChEMBL document CHEMBL3580529, “Limonoids with Anti-HIV Activity from Cipadessa cinerascens” (J Nat Prod, 2015)

How the values were obtained:
[1] = tested on: Human immunodeficiency virus 1; assay: Antiviral activity against HIV1 NL4-3 infected in human MT4 cells assessed as inhibition of virus-induced cytopathic effect incubated for 3 to 4 days by MTT assay; type: functional, organism-based; settings: Human immunodeficiency virus 1, NL4-3, MT4
In short: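 MT-4 cells seeded with serial compound dilutions, then infected with HIV-1 NL4-3 at final MOI 0.03; 37 °C, 5% CO2, humidified, 3 or 4 days. MTT (5 mg/mL in PBS) added for 3 h, cells lysed in 10% Triton X-100/acidified 2-propanol, absorbance 570 nm. EC50 = concentration giving 50% protection against HIV-induced cytopathic effect.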

[2] = Selectivity index, ratio of CC50 against human MT4 cells to EC50 for HIV1 NL4-3 infected in human MT4 cells; type: toxicity, cell-based; settings: MT4 cells (CC50) and HIV1 NL4-3 infected MT4 cells (EC50)
In short: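 SI calculated as CC50 (MT-4 cytotoxicity, MTT read-out) divided by EC50 (protection of MT-4 cells from HIV-1 NL4-3 cytopathic effect, MOI 0.03), both from parallel 3–4 day assays at 37 °C.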

[3] = Cytotoxicity against human MT4 cells assessed as reduction in cell viability incubated for 3 to 4 days by MTT assay; type: cell-based
In short: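 Serially diluted compounds on MT-4 cells, 37 °C, 5% CO2, humidified, 3 or 4 days; viability by MTT (5 mg/mL in PBS, 3 h), formazan solubilized with 10% Triton X-100 in acidified 2-propanol, read at 570 nm. CC50 = concentration killing 50% of MT-4 cells.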

Compound	EC50 [1] [µM]	selectivity ratio [2]	CC50 [3] [µM]
C=C1[C@H]2C(=O)[C@@]3(C)[C@@H](O[C@@]14CC(=O)O[C@@H](c1ccoc1)[C@]4(C)[C@H]2O)[C@@H](OC(C)=O)[C@@H](OC(C)=O)C(C)(C)[C@@H]3CC(=O)OC	> 100		
C=C1[C@H]2C(=O)[C@@]3(C)[C@@H](O[C@@]14CC(=O)O[C@@H](c1ccoc1)[C@]4(C)[C@H]2O)[C@@H](O)[C@@H](OC(C)=O)C(C)(C)[C@@H]3CC(=O)OC	5.5	> 7.2	> 40
C=C1[C@H]2C(=O)[C@@]3(C)[C@@H](O[C@@]14CC(=O)O[C@@H](c1ccoc1)[C@]4(C)[C@H]2OC(C)=O)[C@@H](O)[C@@H](OC(C)=O)C(C)(C)[C@@H]3CC(=O)OC	> 100		
C=C1[C@@H]2C[C@@]3(C)[C@H](c4ccoc4)OC(=O)C[C@]13O[C@H]1C[C@@H](O)C(C)(C)[C@H](CC(=O)OC)[C@@]1(C)C2=O	> 100		
C=C1[C@@H]2C[C@@]3(C)[C@H](C4=C[C@@H](O)OC4=O)OC(=O)C[C@]13O[C@H]1C[C@@H](OC(C)=O)C(C)(C)[C@H](CC(=O)OC)[C@@]1(C)C2=O	> 100		
C=C1[C@H]2C(=O)[C@@]3(C)[C@@H](O[C@@]14CC(=O)O[C@@H](C1=C[C@@H](O)OC1=O)[C@]4(C)[C@H]2OC(C)=O)[C@@H](OC(C)=O)[C@@H](OC(C)=O)C(C)(C)[C@@H]3CC(=O)OC	> 100		
C=C1[C@H]2C(=O)[C@@]3(C)[C@@H](O[C@@]14CC(=O)O[C@@H](C1=C[C@@H](O)OC1=O)[C@]4(C)[C@H]2OC(C)=O)[C@@H](OC(C)=O)CC(C)(C)[C@@H]3CC(=O)OC	> 100		
COC(=O)C[C@H]1C(C)(C)[C@H](OC(C)=O)[C@H](OC(C)=O)[C@@H]2O[C@]34CC(=O)O[C@@H](c5ccoc5)[C@]3(C)[C@@H](O)[C@@H](C(=O)[C@@H]4C)[C@@]21C	> 100		
COC(=O)C[C@H]1C(C)(C)[C@H](OC(C)=O)C[C@@H]2O[C@]34CC(=O)O[C@@H](c5ccoc5)[C@]3(C)[C@@H](O)[C@@H](C(=O)[C@@H]4C)[C@@]21C	> 100		
COC(=O)C[C@H]1C(C)(C)[C@H](OC(C)=O)[C@H](O)[C@@H]2O[C@]34CC(=O)O[C@@H](c5ccoc5)[C@]3(C)[C@@H](O)[C@@H](C(=O)[C@@H]4C)[C@@]21C	> 100		
COC(=O)C[C@H]1C(C)(C)[C@H](OC(C)=O)[C@H](OC(C)=O)[C@@H]2O[C@]34CC(=O)O[C@@H](c5ccoc5)[C@]3(C)[C@@H](O)[C@@H](C(=O)[C@]4(C)O)[C@@]21C	> 100		
COC(=O)C[C@H]1C(C)(C)[C@H](OC(C)=O)[C@H](OC(C)=O)[C@@H]2O[C@]34CC(=O)O[C@@H](c5ccoc5)[C@]3(C)[C@@H](O)[C@@H](C(=O)[C@@]4(C)O)[C@@]21C	> 100		
COC(=O)C[C@H]1C(C)(C)[C@H](OC(C)=O)[C@H](O)[C@@H]2OC3=C(C)C4=CC(=O)O[C@@H](c5ccoc5)[C@]4(C)[C@@H](O)[C@@H]3[C@@]21C	> 100		
COC(=O)C[C@H]1C(C)(C)[C@H](O)[C@H](O)[C@@H]2OC3=C(C)C4=CC(=O)O[C@@H](c5ccoc5)[C@]4(C)[C@@H](O)[C@@H]3[C@@]21C	> 100		
COC(=O)C[C@H]1C(C)(C)[C@H](O)[C@H](O)[C@@H]2OC3=C(C)C4=CC(=O)O[C@@H](c5ccoc5)[C@]4(C)C[C@@H]3[C@@]21C	> 100		
CCC(C)C(O)C(=O)O[C@H]1[C@H](OC=O)[C@H]([C@@]2(C)[C@@H](OC(C)=O)CC(=O)O[C@](C)(COC(C)=O)[C@@H]2CC(=O)OC)C(COC)=C2[C@H](O)C[C@@H](c3ccoc3)[C@@]21C (some centres not stated)	6.1	> 6.5	> 40
Cc1ccnc2c1NC(=O)c1cccnc1N2C1CC1 [NEVIRAPINE]	0.1	> 833	
